Where two headings read alike, the source gives them in different places.
Key:
[1] = radiopharmaceutical biodistribution in rats following intravenous injection; assay type: in vivo, rat; conditions: male rats, i.v.; for Percentage of Injected Dose per Organ, Blood: blood assumed 7% of body mass
Method in brief: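 67Ga-labelled chelate prepared with ligand in ethanol containing acetylacetone at 70°C for 20 min, diluted with saline to 5–10% ethanol, filtered, purity checked by C18 TLC. Given 1–5 μCi (0.037–0.185 MBq) via femoral vein to ether-anaesthetised male Sprague-Dawley rats. Organs sampled at 1 min and 2 h. Data given as %ID/organ and %ID/g wet tissue; blood taken as 7% and muscle as 42% of body mass.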

[2] = rats, ref [11], cited from earlier work
[3] = 60-minutes rather than 120-minutes post-injection
[4] = 1 min, based on % injected dose per gram

[86Rb+].[Cl-] [[^86Rb]RbCl, [^86Rb]rubidium chloride]
Percentage of Injected Dose per Organ, Brain ([1]; 1 min post-injection): 0.08 ± 0.01 Percentage of Injected Dose per Organ | Percentage of Injected Dose per Organ, Heart ([1]; 1 min post-injection): 2.86 ± 0.38 Percentage of Injected Dose per Organ | Percentage of Injected Dose per Organ, Kidney (1) ([1]; 1 min post-injection): 6.7 ± 1.1 Percentage of Injected Dose per Organ | Percentage of Injected Dose per Organ, Liver ([1]; 1 min post-injection): 5.4 ± 0.8 Percentage of Injected Dose per Organ | Percentage of Injected Dose per Organ, Lungs ([1]; 1 min post-injection): 2.0 ± 0.3 Percentage of Injected Dose per Organ | Percentage of Injected Dose per Organ, Spleen ([1]; 1 min post-injection): 0.32 ± 0.08 Percentage of Injected Dose per Organ | Percentage of Injected Dose per Organ, Blood ([1]; 1 min post-injection): 3.61 ± 0.28 Percentage of Injected Dose per Organ | Percentage of Injected Dose per Organ, Brain ([1]; 120 min post-injection): 0.12 ± 0.01 Percentage of Injected Dose per Organ | Percentage of Injected Dose per Organ, Heart ([1]; 120 min post-injection): 0.69 ± 0.02 Percentage of Injected Dose per Organ | Percentage of Injected Dose per Organ, Kidney (1) ([1]; 120 min post-injection): 1.01 ± 0.04 Percentage of Injected Dose per Organ | Percentage of Injected Dose per Organ, Lungs ([1]; 120 min post-injection): 1.11 ± 0.01 Percentage of Injected Dose per Organ | Percentage of Injected Dose per Organ, Spleen ([1]; 120 min post-injection): 0.71 ± 0.13 Percentage of Injected Dose per Organ | Percentage of Injected Dose per Organ, Blood ([1]; 120 min post-injection): 1.43 ± 0.08 Percentage of Injected Dose per Organ

[C-]#[N+]CC(C)(C)OC.[C-]#[N+]CC(C)(C)OC.[C-]#[N+]CC(C)(C)OC.[C-]#[N+]CC(C)(C)OC.[C-]#[N+]CC(C)(C)OC.[C-]#[N+]CC(C)(C)OC.[Tc] [[^99mTc]Tc-Sestamibi^1+, [^99mTc]Tc-sestamibi]
Heart/Blood ratio [2, 3]: 208 ± 25 | Heart/Liver ratio [2, 3]: 5.3 ± 1.7 | Heart/Lung ratio [2, 3]: 6.5 ± 1.7 | Heart/Blood ratio [2, 4]: 11.1 ± 0.2 | Heart/Liver ratio [2, 4]: 1.7 ± 0.1 | Heart/Lung ratio [2, 4]: 1.3 ± 0.2

— publication PMC2655349 (Nuclear medicine and biology, 2009)
